Results reported in ChEMBL document CHEMBL2417372, “Design, synthesis, and mechanism of action of 2-(3-hydroxy-5-methoxyphenyl)-6-pyrrolidinylquinolin-4-one as a potent anticancer lead” (Bioorg Med Chem Lett, 2013).

What was measured:
[1] = test system: NCI-H522; experiment: Cytotoxicity against human NCI-H522 cells after 48 hrs by MTT assay; assay type: functional, cell-based; conditions: NCI-H522, 48 h
[2] = Cytotoxicity against human Hep3B cells after 48 hrs; assay type: functional, cell-based, Hep 3B2
Summary of the method: (§1)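 MTT viability assay on log-phase cells at 37 °C, exposed to compound or DMSO vehicle for 48 h. MTT (1 mg/mL in PBS) was then added for 2 h, and absorbance was read at 570 nm with 630 nm correction. IC50 is the concentration giving 50% proliferation inhibition. Cells were cultured in 5% CO2: HL-60 in RPMI-1640 with 10% FBS; Hep3B in DMEM/F12 with 10% FBS; Detroit 551 in DMEM with 10% FBS.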

[3] = test system: Detroit 551; experiment: Cytotoxicity against human Detroit 551 cells after 48 hrs; assay type: cell-based; conditions: Detroit 551, 48 h; summary of the method: as §1
[4] = test system: MDA-MB-468; experiment: Cytotoxicity against human MDA-MB-468 cells after 48 hrs; assay type: functional; conditions: MDA-MB-468, 48 h
[5] = test system: MDA-MB-231; experiment: Cytotoxicity against human MDA-MB-231 cells after 48 hrs; assay type: functional; conditions: MDA-MB-231, 48 h
[6] = Cytotoxicity against human Hs578T cells after 48 hrs; assay type: functional; conditions: Hs-578T
[7] = test system: DU-145; experiment: Cytotoxicity against human DU145 cells after 48 hrs; assay type: functional; conditions: DU-145, 48 h
[8] = test system: PC-3; experiment: Cytotoxicity against human PC3 cells after 48 hrs; assay type: functional; conditions: PC-3, 48 h
[9] = test system: SN12C; experiment: Cytotoxicity against human SN12C cells after 48 hrs; assay type: functional
[10] = test system: RXF 393; experiment: Cytotoxicity against human RXF393 cells after 48 hrs; assay type: functional; conditions: RXF 393, 48 h
[11] = test system: CAKI-1; experiment: Cytotoxicity against human CAKI-1 cells after 48 hrs; assay type: functional; conditions: CAKI-1, 48 h
[12] = test system: A498; experiment: Cytotoxicity against human A498 cells after 48 hrs; assay type: functional; conditions: A498, 48 h
[13] = test system: SK-OV-3; experiment: Cytotoxicity against human SKOV3 cells after 48 hrs; assay type: functional; conditions: SK-OV-3, 48 h
[14] = test system: 786-0; experiment: Cytotoxicity against human 786-0 cells after 48 hrs; assay type: functional; conditions: 786-0, 48 h
[15] = Cytotoxicity against human NCI-ADR-RES cells after 48 hrs; assay type: functional
[16] = test system: UACC-62; experiment: Cytotoxicity against human UACC62 cells after 48 hrs; assay type: functional; conditions: UACC-62, 48 h
[17] = test system: IGROV-1; experiment: Cytotoxicity against human IGROV1 cells after 48 hrs; assay type: functional; conditions: IGROV-1, 48 h
[18] = test system: SK-MEL-5; experiment: Cytotoxicity against human SK-MEL-5 cells after 48 hrs; assay type: functional; conditions: SK-MEL-5, 48 h
[19] = test system: SK-MEL-28; experiment: Cytotoxicity against human SK-MEL-28 cells after 48 hrs; assay type: functional; conditions: SK-MEL-28, 48 h
[20] = test system: SK-MEL-2; experiment: Cytotoxicity against human SK-MEL-2 cells after 48 hrs; assay type: functional; conditions: SK-MEL-2, 48 h
Summary of the method: (§2)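 Tested in the NCI-60 human cancer cell line panel. Results are given as log concentrations: GI50 reduced cell growth to 50% […], TGI caused total growth inhibition, and LC50 killed 50% of the test population.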

[21] = test system: LOX IMVI; experiment: Cytotoxicity against human LOXIMVI cells after 48 hrs; assay type: functional
[22] = test system: SF-539; experiment: Cytotoxicity against human SF539 cells after 48 hrs; assay type: functional; conditions: SF-539, 48 h
[23] = test system: SF-295; experiment: Cytotoxicity against human SF295 cells after 48 hrs; assay type: functional; conditions: SF-295, 48 h
[24] = test system: SF-268; experiment: Cytotoxicity against human SF268 cells after 48 hrs; assay type: functional; conditions: SF-268, 48 h
[25] = test system: KM12; experiment: Cytotoxicity against human KM12 cells after 48 hrs; assay type: functional; conditions: KM12, 48 h
[26] = test system: SW-620; experiment: Cytotoxicity against human SW620 cells after 48 hrs; assay type: functional; conditions: SW-620, 48 h
[27] = test system: HCT-15; experiment: Cytotoxicity against human HCT15 cells after 48 hrs; assay type: functional; conditions: HCT-15, 48 h
[28] = test system: NCI-H522; experiment: Cytotoxicity against human NCI-H522 cells after 48 hrs; assay type: functional; conditions: NCI-H522, 48 h, read-out: pLC50 (the source's name) (converted)
[29] = test system: NCI-H460; experiment: Cytotoxicity against human NCI-H460 cells after 48 hrs; assay type: functional, cell-based; conditions: NCI-H460, 48 h
[30] = test system: NCI-H23; experiment: Cytotoxicity against human NCI-H23 cells after 48 hrs; assay type: functional; conditions: NCI-H23, 48 h
[31] = test system: SR; experiment: Cytotoxicity against human SR cells after 48 hrs; assay type: functional
[32] = Cytotoxicity against human EKVX cells after 48 hrs; assay type: functional; summary of the method: as §2
[33] = test system: K562; experiment: Cytotoxicity against human K562 cells after 48 hrs; assay type: functional; conditions: K562, 48 h
[34] = test system: MOLT-4; experiment: Cytotoxicity against human MOLT4 cells after 48 hrs; assay type: functional; conditions: MOLT-4, 48 h
[35] = test system: CCRF-CEM; experiment: Cytotoxicity against human CCRF-CEM cells after 48 hrs; assay type: functional
[36] = read-out: pLC50 (the source's name) (converted)

Structure (SMILES): COc1cc(O)cc(-c2cc(=O)c3cc(N4CCCC4)ccc3[nH]2)c1
- IC50 [1]: 0.0423 µM
- IC50 [2]: 0.5 µM
- IC50 [3]: > 50 µM
- GI50 [4]: 0.263 µM
- CC50 [4, 36]: > 100 µM
- TGI ([4]; read-out: pTGI (converted)): 2 µM
- GI50 [5]: 0.0501 µM
- CC50 [5, 36]: > 100 µM
- TGI ([5]; read-out: pTGI): > 100 µM
- GI50 [6]: 0.038 µM
- CC50 [6, 36]: > 100 µM
- TGI ([6]; read-out: pTGI (converted)): 70.8 µM
- GI50 [7]: 0.0309 µM
- CC50 [7, 36]: > 100 µM
- TGI ([7]; read-out: pTGI (converted)): 0.257 µM
- GI50 [8]: 0.0977 µM
- CC50 [8, 36]: > 100 µM
- TGI ([8]; read-out: pTGI): > 100 µM
- GI50 [9]: 0.0724 µM
- CC50 [9, 36]: > 100 µM
- TGI ([9]; read-out: pTGI): > 100 µM
- GI50 [10]: 0.0407 µM
- CC50 [10, 36]: > 100 µM
- TGI ([10]; read-out: pTGI (converted)): 24 µM
- GI50 [11]: 0.0832 µM
- CC50 [11, 36]: > 100 µM
- TGI ([11]; read-out: pTGI): > 100 µM
- GI50 [12]: 4.07 µM
- CC50 [12, 36]: > 100 µM
- TGI ([12]; read-out: pTGI): > 100 µM
- GI50 [13]: 0.0234 µM
- CC50 [13, 36]: > 100 µM
- TGI ([13]; read-out: pTGI (converted)): 25.1 µM
- GI50 [14]: 0.178 µM
- CC50 [14, 36]: > 100 µM
- TGI ([14]; read-out: pTGI): > 100 µM
- GI50 [15]: 0.0617 µM
- CC50 [15, 36]: > 100 µM
- TGI ([15]; read-out: pTGI (converted)): 0.513 µM
- GI50 [16]: 0.646 µM
- CC50 [16, 36]: > 100 µM
- TGI ([16]; read-out: pTGI): > 100 µM
- GI50 [17]: 0.363 µM
- CC50 [17, 36]: > 100 µM
- TGI ([17]; read-out: pTGI): > 100 µM
- GI50 [18]: 0.0246 µM
- CC50 [18, 36]: 0.49 µM
- TGI ([18]; read-out: pTGI (converted)): 0.0661 µM
- GI50 [19]: 0.0741 µM
- CC50 [19, 36]: > 100 µM
- TGI ([19]; read-out: pTGI): > 100 µM
- GI50 [20]: 0.0282 µM
- CC50 [20, 36]: 87.1 µM
- GI50 [21]: 0.0324 µM
- CC50 [21, 36]: > 100 µM
- TGI ([21]; read-out: pTGI): > 100 µM
- GI50 [22]: 0.0288 µM
- CC50 [22, 36]: > 100 µM
- TGI ([22]; read-out: pTGI): > 100 µM
- GI50 [23]: 0.11 µM
- TGI ([23]; read-out: pTGI (converted)): 11.2 µM
- GI50 [24]: 0.0257 µM
- CC50 [24, 36]: > 100 µM
- TGI ([24]; read-out: pTGI): > 100 µM
- GI50 [25]: 0.0347 µM
- CC50 [25, 36]: > 100 µM
- TGI ([25]; read-out: pTGI): > 100 µM
- GI50 [26]: 0.0447 µM
- CC50 [26, 36]: > 100 µM
- TGI ([26]; read-out: pTGI): > 100 µM
- GI50 [27]: 0.0537 µM
- CC50 [27, 36]: > 100 µM
- TGI ([27]; read-out: pTGI): > 100 µM
- CC50 [28]: 3.89 µM
- GI50 [29]: 0.324 µM
- IC50 [29]: 2.12 µM
- LC50 [29]: > 100 µM
- TGI ([29]; read-out: pTGI): > 100 µM
- GI50 [30]: 0.126 µM
- CC50 [30, 36]: > 100 µM
- TGI ([30]; read-out: pTGI (converted)): 81.3 µM
- GI50 [31]: < 0.01 µM
- CC50 [31, 36]: > 100 µM
- TGI ([31]; read-out: pTGI): > 100 µM
- CC50 [32, 36]: > 100 µM
- TGI ([32]; read-out: pTGI): > 100 µM
- GI50 [33]: 0.0234 µM
- CC50 [33, 36]: > 100 µM
- TGI ([33]; read-out: pTGI): > 100 µM
- GI50 [34]: 0.0347 µM
- CC50 [34, 36]: > 100 µM
- TGI ([34]; read-out: pTGI): > 100 µM
- GI50 [35]: 0.0324 µM
- CC50 [35, 36]: > 100 µM
- TGI ([35]; read-out: pTGI): > 100 µM
